We go through two compounds from ChEMBL document CHEMBL1150387, “Development and experimental validation of a docking strategy for the generation of kinase-targeted libraries” (J Med Chem, 2008).

For orientation: inhibition means the relative decrease from the control value, in per cent.

For assay [1], the target named is Proto-oncogene tyrosine-protein kinase Src (Homo sapiens) (UniProt P12931). Description: Inhibition of Src at 10 uM by HTRF assay relative to control. The essentials:
(§1)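 HTRF kinase assay, one panel of kinases. Inhibitor stock 50 µM in 100% DMSO; tested at 10 µM. ATP and substrate at final levels near Km. Final buffer: 50 mM Hepes/NaOH pH 7.4, 40 µM Na3VO4, 0.005% Tween-20, 1 mM DTT, MnCl2 or MgCl2 at kinase-dependent levels. Started by adding ATP/substrate. Reaction run at room temperature, time varied by kinase. Detection mix in 50 mM Hepes pH 7.4, 0.1% BSA, 150 mM KF, incubated ≥1 h at room temperature. Activity expressed as % of uninhibited control; n=2.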

Assay [2] concerns the target Vascular endothelial growth factor receptor 1 (Homo sapiens) (UniProt P17948). Description: Inhibition of FLT1 at 10 uM by HTRF assay relative to control. The essentials:
as §1
For orientation: In TR-FRET formats the signal depends on donor and acceptor labels being close together.

The target of assay [3] is T1, Ephrin type-B receptor 4 (Homo sapiens) (UniProt P54760).
T1 sequence (whole entry): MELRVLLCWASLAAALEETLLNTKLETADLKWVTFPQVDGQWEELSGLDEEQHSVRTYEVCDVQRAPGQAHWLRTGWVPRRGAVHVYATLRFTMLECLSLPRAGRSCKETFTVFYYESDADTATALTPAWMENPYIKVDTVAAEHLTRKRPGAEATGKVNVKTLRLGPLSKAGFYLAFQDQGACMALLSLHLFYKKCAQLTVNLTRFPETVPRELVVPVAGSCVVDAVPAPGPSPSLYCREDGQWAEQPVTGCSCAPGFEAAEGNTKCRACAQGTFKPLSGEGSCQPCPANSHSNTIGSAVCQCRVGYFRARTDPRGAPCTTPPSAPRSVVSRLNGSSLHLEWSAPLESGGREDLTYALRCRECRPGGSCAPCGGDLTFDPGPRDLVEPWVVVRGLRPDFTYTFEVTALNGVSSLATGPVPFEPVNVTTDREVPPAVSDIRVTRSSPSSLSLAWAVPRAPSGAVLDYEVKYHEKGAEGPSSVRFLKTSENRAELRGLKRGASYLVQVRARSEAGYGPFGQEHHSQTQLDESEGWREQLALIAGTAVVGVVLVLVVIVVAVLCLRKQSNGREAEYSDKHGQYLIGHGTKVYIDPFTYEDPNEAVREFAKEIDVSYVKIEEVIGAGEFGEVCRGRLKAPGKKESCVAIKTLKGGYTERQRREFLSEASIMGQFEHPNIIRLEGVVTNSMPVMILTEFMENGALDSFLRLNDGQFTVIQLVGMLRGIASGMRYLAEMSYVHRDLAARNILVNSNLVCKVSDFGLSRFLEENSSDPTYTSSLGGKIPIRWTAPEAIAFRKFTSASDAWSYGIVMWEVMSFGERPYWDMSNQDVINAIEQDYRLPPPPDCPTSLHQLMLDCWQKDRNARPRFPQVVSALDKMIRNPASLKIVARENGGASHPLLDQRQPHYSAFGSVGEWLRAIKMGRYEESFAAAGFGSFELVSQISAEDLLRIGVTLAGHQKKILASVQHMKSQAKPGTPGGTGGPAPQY
Description: Inhibition of EphB4 at 10 uM by HTRF assay relative to control. A digest of the protocol: as §1

Assay [4] has as its target Tyrosine-protein kinase Fes/Fps (Homo sapiens) (UniProt P07332). As to the kind of experiment: Inhibition of FES at 10 uM by HTRF assay relative to control. The essentials:
as §1

Assay [5] addresses Cyclin-dependent kinase 2 (Homo sapiens) (UniProt P24941). Description: Inhibition of CDK2 at 10 uM by HTRF assay relative to control. A digest of the protocol: as §1
The target in assay [6] is Ribosomal protein S6 kinase beta-1 (Homo sapiens) (UniProt P23443). As to the kind of experiment: Inhibition of p70S6K at 10 uM by HTRF assay relative to control. A digest of the protocol:
as §1

The target in assay [7] is Cyclin-dependent kinase 1 (Homo sapiens) (UniProt P06493). As to the kind of experiment: Inhibition of CDK1 at 10 uM by HTRF assay relative to control. The essentials:
as §1

For assay [8], the target named is Vascular endothelial growth factor receptor 2 (Homo sapiens) (UniProt P35968). Description: Inhibition of KDR at 10 uM by HTRF assay relative to control. A digest of the protocol:
as §1

Assay [9] deals with T2, Calcium/calmodulin-dependent protein kinase type IV (Homo sapiens) (UniProt Q16566).
T2 sequence (whole entry): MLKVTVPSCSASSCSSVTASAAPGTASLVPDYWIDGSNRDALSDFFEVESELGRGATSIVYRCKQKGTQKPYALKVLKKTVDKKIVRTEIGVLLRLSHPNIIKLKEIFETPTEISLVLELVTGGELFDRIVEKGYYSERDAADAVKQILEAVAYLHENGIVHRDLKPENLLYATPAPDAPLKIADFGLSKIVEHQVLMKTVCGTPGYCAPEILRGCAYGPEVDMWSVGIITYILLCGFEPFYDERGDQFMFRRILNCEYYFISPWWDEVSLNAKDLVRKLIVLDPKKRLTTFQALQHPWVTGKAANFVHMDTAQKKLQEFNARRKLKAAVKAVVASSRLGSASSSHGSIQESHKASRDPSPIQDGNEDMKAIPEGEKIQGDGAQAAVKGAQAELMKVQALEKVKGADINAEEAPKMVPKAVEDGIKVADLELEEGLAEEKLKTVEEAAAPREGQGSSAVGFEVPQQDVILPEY
Description: Inhibition of CaMK4 at 10 uM by HTRF assay relative to control. The essentials: as §1

In assay [10] the target is Protein kinase C alpha type (Homo sapiens) (UniProt P17252). As to the kind of experiment: Inhibition of PKCalpha at 10 uM by HTRF assay relative to control. A digest of the protocol: as §1
Assay [11] has as its target T3, Serine/threonine-protein kinase Chk1 (Homo sapiens) (UniProt O14757).
T3 sequence (whole entry): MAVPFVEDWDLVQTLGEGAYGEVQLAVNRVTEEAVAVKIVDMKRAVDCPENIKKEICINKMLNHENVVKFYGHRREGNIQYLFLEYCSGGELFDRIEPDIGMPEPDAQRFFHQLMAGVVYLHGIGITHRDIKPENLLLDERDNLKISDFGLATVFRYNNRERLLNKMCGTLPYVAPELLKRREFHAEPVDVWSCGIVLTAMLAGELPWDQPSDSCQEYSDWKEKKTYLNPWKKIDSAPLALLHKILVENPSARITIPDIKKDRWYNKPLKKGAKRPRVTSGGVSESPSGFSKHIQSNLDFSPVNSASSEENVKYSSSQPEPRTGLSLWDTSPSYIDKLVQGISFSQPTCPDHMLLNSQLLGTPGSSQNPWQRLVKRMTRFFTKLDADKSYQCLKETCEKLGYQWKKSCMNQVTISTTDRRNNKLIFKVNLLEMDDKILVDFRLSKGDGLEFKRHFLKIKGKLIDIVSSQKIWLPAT
As to the kind of experiment: Inhibition of CHK1 at 10 uM by HTRF assay relative to control. A digest of the protocol:
as §1

Assay [12] has as its target Protein kinase C gamma type (Homo sapiens) (UniProt P05129). Description: Inhibition of PKCgamma at 10 uM by HTRF assay relative to control. A digest of the protocol: as §1
Assay [13] deals with High affinity nerve growth factor receptor (Homo sapiens) (UniProt P04629). Description: Inhibition of TrkA at 10 uM by HTRF assay relative to control. The essentials: as §1
High affinity nerve growth factor receptor (Homo sapiens), sequence (P04629 33-796 limits assumed): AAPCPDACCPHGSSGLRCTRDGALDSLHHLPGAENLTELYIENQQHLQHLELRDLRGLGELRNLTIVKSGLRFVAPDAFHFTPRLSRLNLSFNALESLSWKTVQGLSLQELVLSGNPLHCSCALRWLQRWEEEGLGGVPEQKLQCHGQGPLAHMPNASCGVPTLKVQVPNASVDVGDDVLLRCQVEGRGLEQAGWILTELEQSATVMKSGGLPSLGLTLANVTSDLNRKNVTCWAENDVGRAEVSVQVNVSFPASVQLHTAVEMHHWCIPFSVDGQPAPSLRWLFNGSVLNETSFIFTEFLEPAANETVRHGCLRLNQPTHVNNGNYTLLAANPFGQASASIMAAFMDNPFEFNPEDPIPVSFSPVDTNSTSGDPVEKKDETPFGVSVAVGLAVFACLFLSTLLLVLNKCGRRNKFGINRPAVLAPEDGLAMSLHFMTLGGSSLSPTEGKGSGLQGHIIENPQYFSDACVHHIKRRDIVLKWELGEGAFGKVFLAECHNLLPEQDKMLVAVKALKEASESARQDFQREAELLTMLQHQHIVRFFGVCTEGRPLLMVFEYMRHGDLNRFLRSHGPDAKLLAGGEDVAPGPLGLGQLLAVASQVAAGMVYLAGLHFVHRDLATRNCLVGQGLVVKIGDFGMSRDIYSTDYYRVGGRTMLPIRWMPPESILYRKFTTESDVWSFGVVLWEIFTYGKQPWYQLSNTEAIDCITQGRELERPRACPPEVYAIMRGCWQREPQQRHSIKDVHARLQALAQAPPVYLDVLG

Tyrosine-protein kinase Fes/Fps (Homo sapiens), sequence (P07332 whole entry): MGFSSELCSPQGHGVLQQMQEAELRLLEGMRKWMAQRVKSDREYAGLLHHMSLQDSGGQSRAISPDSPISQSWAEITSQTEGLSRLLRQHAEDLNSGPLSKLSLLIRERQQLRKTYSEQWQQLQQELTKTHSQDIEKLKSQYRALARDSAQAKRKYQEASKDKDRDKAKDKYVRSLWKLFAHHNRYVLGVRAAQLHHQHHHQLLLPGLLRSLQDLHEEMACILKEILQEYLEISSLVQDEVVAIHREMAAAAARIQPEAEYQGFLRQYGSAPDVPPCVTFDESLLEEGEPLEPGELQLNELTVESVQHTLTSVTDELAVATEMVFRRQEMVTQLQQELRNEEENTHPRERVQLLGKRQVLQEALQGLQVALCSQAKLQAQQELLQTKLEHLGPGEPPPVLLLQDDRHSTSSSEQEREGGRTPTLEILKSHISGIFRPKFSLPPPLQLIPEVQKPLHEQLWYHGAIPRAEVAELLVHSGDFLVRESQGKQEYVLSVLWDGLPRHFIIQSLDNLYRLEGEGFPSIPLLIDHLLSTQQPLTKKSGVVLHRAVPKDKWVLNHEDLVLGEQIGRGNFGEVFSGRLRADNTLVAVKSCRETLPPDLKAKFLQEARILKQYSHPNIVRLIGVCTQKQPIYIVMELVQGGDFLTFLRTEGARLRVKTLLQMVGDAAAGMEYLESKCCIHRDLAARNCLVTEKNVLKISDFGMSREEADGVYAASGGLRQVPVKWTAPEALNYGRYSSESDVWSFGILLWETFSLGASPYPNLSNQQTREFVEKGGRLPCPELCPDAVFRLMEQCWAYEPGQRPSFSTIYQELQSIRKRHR
Vascular endothelial growth factor receptor 2 (Homo sapiens), sequence (P35968 whole entry): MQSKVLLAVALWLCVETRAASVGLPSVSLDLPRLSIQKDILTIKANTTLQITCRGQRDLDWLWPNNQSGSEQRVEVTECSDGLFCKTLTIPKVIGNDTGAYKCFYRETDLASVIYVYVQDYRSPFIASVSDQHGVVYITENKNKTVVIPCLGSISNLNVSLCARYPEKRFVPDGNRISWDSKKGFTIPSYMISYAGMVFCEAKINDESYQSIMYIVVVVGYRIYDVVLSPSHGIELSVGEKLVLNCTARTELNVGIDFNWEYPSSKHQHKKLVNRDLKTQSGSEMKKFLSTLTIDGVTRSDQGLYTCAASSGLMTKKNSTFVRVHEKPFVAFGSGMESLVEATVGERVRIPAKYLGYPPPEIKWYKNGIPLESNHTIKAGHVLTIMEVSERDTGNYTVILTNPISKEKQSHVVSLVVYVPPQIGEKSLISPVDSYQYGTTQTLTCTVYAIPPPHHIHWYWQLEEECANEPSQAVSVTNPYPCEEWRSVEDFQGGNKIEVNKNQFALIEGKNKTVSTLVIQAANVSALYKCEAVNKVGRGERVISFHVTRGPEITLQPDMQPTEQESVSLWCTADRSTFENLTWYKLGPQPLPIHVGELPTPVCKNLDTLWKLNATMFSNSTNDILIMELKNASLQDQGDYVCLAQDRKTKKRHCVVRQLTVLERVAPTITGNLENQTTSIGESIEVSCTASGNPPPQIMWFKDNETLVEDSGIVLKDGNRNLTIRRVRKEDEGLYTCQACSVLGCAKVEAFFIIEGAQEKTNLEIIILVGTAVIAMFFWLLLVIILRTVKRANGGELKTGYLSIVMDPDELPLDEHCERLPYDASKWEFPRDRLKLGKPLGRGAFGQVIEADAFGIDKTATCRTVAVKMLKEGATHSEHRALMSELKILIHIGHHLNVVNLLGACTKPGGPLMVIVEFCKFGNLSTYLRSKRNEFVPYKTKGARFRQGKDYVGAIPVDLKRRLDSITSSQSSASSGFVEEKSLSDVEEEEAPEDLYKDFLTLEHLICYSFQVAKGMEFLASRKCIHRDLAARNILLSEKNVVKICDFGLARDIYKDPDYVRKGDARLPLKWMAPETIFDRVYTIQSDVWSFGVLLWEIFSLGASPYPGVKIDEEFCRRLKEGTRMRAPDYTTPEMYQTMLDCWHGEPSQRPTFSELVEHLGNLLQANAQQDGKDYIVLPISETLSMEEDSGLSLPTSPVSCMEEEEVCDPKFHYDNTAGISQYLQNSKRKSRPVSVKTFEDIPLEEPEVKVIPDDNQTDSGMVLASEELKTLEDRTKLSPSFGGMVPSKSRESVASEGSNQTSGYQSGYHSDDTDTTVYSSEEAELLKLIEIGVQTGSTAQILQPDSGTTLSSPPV
Proto-oncogene tyrosine-protein kinase Src (Homo sapiens), sequence (P12931 2-536 limits assumed): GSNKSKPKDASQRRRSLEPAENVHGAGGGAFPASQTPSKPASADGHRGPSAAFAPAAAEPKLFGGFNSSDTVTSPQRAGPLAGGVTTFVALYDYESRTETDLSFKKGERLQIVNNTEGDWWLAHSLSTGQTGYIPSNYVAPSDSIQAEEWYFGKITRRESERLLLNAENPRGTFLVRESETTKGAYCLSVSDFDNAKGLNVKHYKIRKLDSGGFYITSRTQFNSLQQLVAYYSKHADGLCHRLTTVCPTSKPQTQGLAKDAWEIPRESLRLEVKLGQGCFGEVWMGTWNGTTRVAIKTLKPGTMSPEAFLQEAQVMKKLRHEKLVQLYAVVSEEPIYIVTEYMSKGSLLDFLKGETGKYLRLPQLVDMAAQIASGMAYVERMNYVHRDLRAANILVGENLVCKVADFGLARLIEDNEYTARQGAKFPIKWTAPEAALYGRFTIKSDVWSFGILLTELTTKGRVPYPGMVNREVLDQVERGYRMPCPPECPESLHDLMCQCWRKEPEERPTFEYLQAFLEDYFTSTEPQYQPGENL
Cyclin-dependent kinase 1 (Homo sapiens), sequence (P06493 whole entry, looked up): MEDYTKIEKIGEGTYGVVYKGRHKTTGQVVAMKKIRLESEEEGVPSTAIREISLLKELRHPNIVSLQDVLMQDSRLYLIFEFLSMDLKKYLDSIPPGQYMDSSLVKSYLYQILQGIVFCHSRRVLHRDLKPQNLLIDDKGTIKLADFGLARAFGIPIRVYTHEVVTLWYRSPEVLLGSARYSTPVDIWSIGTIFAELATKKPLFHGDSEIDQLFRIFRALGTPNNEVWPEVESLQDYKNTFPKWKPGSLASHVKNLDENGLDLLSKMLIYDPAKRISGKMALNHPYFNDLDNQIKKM
Ribosomal protein S6 kinase beta-1 (Homo sapiens), sequence (P23443 whole entry, looked up): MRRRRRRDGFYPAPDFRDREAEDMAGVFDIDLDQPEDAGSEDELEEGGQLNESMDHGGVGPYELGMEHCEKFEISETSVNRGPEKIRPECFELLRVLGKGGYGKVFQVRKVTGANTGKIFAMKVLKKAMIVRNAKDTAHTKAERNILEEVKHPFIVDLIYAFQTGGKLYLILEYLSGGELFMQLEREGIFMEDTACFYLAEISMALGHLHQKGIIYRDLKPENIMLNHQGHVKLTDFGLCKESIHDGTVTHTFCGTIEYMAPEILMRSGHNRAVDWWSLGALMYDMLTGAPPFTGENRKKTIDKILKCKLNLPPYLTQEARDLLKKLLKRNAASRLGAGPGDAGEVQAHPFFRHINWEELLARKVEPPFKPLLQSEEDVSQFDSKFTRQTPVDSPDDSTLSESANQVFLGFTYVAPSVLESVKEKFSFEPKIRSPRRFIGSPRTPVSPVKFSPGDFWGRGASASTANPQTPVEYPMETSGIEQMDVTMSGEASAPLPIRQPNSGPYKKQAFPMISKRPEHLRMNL

As for `Cc1cccc(N(C)c2cc(Nc3cccc(C(=O)NCc4ccc(N(C)C)cc4)c3)ncn2)c1`, the inhibition was 4% in [1]; 21% in assay [2]; 4% in assay [3]; 4% in assay [4]; 1% in assay [5]; 3% in [6]. Also, the inhibition was found to be 0% in assay [7]; 0% in assay [8]; 0% in [9]; 0% in [10]; 1% in [11]; 10% in assay [12]. Moreover, the inhibition in assay [13] turned out to be 8%.

For the compound `Cc1cccc(Oc2ccnc(N3CCN(CC(=O)Nc4cccc5c4CCCC5)CC3)n2)c1`, the inhibition in assay [1] is 5%; in assay [2] it was 0%; in assay [3], 0%; in assay [4] it was 23%; in assay [5] it was 4%; in assay [6] it was 14%. Besides, the inhibition in assay [7] worked out at 0%; in [8], 0%; in [9], 0%; in assay [10], 3%; in [11], 5%; in assay [12] it was 5%. The compound further came in with an inhibition in assay [13] of 10%.
